Hits are enriched below; roughly 3.1% of the tested compounds scored in any of these assays.
Ecoli rRNA inh: reduced GFP signal of wild-type E. coli, primary screen, bacterial rRNA inhibitor project, GFP/RFP fluorescence, OD600, single point; E. coli WT GFP vs humanized-ribosome RFP mutants, 24 h; stronger effect = lower value; DMSO median 0, no signal -100; GFP signal change (wild-type ribosome), % (test concentration not listed); 350,000 compounds, 1.6% hits; AID 720706, 2013;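 active = significant combined selectivity score with lowered wild-type GFP, culture density cut under 30%, mutant RFP and density less affected; inactive = any of these conditions unmet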
miR122 inh: miR-122 Renilla sensor signal increase in Huh7, primary screen, miR-122 inhibitor project, cell-based, single point, plate reader | Huh7 miR-122 Renilla luciferase sensor, 48 h; neutral wells = 0, positive control = 100 | activation (reporter increase), % at 12.5 µM | 340,000 compounds, 0.3% hits;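 active = mean replicate activation score at least 90 and every replicate individually at or above 90; inconclusive = only one of the two criteria met; inactive = neither criterion met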;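 note: higher luciferase means less miR-122 activity so hits act as miR-122 inhibitors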
DENV2 CPE: inhibitors of DENV2 cytopathic effect, primary screen, cell-based, plate reader, single concentration. DENV2-infected cells, cytopathic effect rescue. CPE inhibition, % at 9.99 µM. 350,000 compounds, 1.7% hits. AID 651640, 2012; in the data active = CPE inhibition above about 20%, passing the limit was not always enough; inconclusive = no clear call, values can overlap the other calls; tested in BHK-21 cells;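 note: 0% = median of neutral control wells and 100% = median of positive control wells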
E-selectin induc: E-selectin induction in HUVECs, primary screen, imaging, HUVEC, immunofluorescence imaging, single point; P16581; normalized: neutral wells 0, TNF-alpha wells 100; activation, % at 7.58 µM; 260,000 compounds, 0.37% hits; AID 686992, 2013;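 active = mean E-selectin-positive cell signal at least 10% of the positive control, reached in at least 60% of replicates, without over 20% cell loss; inconclusive = no rule given, readout overlaps actives, possibly toxicity-flagged; inactive = the rest, including those meeting only one limit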
Target sequence (P16581 whole entry, looked up): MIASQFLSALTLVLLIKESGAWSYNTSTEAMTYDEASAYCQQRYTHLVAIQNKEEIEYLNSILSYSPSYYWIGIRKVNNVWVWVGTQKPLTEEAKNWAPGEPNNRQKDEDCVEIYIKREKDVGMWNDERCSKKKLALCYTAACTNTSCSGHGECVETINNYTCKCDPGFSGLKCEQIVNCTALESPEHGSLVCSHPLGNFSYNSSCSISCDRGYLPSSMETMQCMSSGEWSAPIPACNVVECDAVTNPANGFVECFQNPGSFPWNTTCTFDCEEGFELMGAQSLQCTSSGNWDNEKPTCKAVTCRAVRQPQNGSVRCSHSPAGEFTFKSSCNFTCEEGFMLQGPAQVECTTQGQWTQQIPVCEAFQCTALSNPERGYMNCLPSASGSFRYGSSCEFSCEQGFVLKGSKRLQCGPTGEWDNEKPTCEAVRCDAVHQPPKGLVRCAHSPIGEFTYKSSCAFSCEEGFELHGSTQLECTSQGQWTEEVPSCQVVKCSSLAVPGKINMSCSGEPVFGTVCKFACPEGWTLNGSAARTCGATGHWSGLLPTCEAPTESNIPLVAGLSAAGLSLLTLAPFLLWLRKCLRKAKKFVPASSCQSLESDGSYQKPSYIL
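System: HUVEC / Compound: single concentration / Signal: immunofluorescence imaging / Read-out: percent E-selectin-positive cells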
Cneo AK release: Cryptococcus neoformans cell lysis inducers, primary screen, AK release luminescence, single concentration | C. neoformans lysis, adenylate kinase release luminescence, 4 h; normalised: neutral wells 0, clomiphene wells 100 | lysis activity, % at 15 µM | AID 651654, 2012 | 360,000 compounds, 0.2% hits;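 active = mean lysis activity across replicates of at least 80%, whatever share of replicates individually reach that level; inactive = mean lysis activity below 80%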
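Assay system: log-phase C. neoformans yeast / Quantity: yeast cell density of 5 × 10^6 cells/mL / Medium: fresh YPD growth medium / Compound: single dose / Timing: static 4 h at 37 °C with compound, 1 h detection / Measured by: adenylate kinase release luminescence / Read-out: lysis from increased AK signal / Benchmarks: Clomiphene as positive lysis control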
* = called active by the depositor; [ ] = dose if it differs, or a comment.

What do the screens show for `C[C@H](CO)N1C[C@H](C)[C@H](CN(C)C(=O)Nc2cc(F)ccc2F)Oc2cc(/C=C/c3ccccc3)ccc2S1(=O)=O`?
Ecoli rRNA inh: 1; miR122 inh: -9[16.7 µM]; DENV2 CPE: -1; E-selectin induc: 0; Cneo AK release: -1

What do the screens show for `CCCc1cn(CC[C@H]2CC[C@@H](NS(=O)(=O)c3ccc(-c4ccccc4)cc3)[C@@H](CO)O2)nn1`?
Ecoli rRNA inh: -20; DENV2 CPE: 1; E-selectin induc: 0; Cneo AK release: 1

Results for COc1ccc(-c2cn(CC(=O)N3CCC4(CC3)C(=O)NCN4c3ccccc3)nn2)cc1OC ?
DENV2 CPE: inconclusive; Cneo AK release: 1

Results for C[C@@H]1CN([C@@H](C)CO)C(=O)c2cc(C#CCN(C)C)cnc2O[C@H]1CN(C)C(=O)Nc1cccc(F)c1 ?
Ecoli rRNA inh: 4; miR122 inh: -1[16.7 µM]; DENV2 CPE: 0; E-selectin induc: 0; Cneo AK release: 0

How did Cc1ccc(S(=O)(=O)N2CCCOC2CNC(=O)C(=O)NCc2ccc3c(c2)OCO3)cc1 (stereo not drawn) do in these assays?
Ecoli rRNA inh: 6; DENV2 CPE: 5; Cneo AK release: -7

Results for CC(C)CC(NC(=O)OC(C)(C)C)c1cn([C@@H](CCC(=O)OC(C)(C)C)C(=O)N2CCN(C(=O)OC(C)(C)C)CC2)nn1 (stereo partly drawn) ?
Ecoli rRNA inh: 14; miR122 inh: 6; DENV2 CPE: 10; E-selectin induc: 0; Cneo AK release: 0

What do the screens show for `O=C(c1ccccc1)N1[C@@H](CO)[C@@H](c2ccccc2)C12CN(Cc1nccs1)C2`?
Ecoli rRNA inh: -4; DENV2 CPE: 25*; E-selectin induc: 0

How did C[C@@H]1CN([C@@H](C)CO)C(=O)c2cc(NC(=O)CCC(F)(F)F)ccc2O[C@@H]1CN(C)C(=O)Nc1ccccc1 do in these assays?
Ecoli rRNA inh: 0; miR122 inh: 44[16.7 µM]; DENV2 CPE: 26*; E-selectin induc: 0; Cneo AK release: -3

What do the screens show for `COc1cccc(NC(=O)CN(C)C(=O)c2cccc(S(=O)(=O)N3CCN(c4ccccc4)CC3)c2)c1`?
Ecoli rRNA inh: -29*; miR122 inh: 1; DENV2 CPE: 1; Cneo AK release: 1

What do the screens show for `COc1ccc(NC(=O)N(C)C[C@@H]2OCCCC[C@H](C)Oc3ccc(NS(=O)(=O)c4ccccc4)cc3C(=O)N([C@H](C)CO)C[C@H]2C)cc1`?
Ecoli rRNA inh: 0; miR122 inh: -9[16.7 µM]; DENV2 CPE: 58*; E-selectin induc: 1; Cneo AK release: -2

Results for Clc1ccc(-c2csc(N/N=C/c3ccco3)n2)cc1 ?
Ecoli rRNA inh: 3; DENV2 CPE: 1; E-selectin induc: 0

What do the screens show for `Cc1ncc([N+](=O)[O-])n1Cc1ccccc1`?
Ecoli rRNA inh: 8; miR122 inh: -11; DENV2 CPE: 50*; Cneo AK release: 4

Results for O=C(CN1C(=O)NC(Cc2ccccc2)C1=O)Nc1ccc(F)c(Cl)c1 (stereo not drawn) ?
Ecoli rRNA inh: -28*; miR122 inh: -2; DENV2 CPE: 1; E-selectin induc: 18; Cneo AK release: 0

What do the screens show for `CCOc1ccc(-n2c(C)c(C(C)=O)c3cc(OCC(N)=O)ccc32)cc1`?
Ecoli rRNA inh: -3; DENV2 CPE: 32*; E-selectin induc: 0

How did CC=Cc1ccc2n(c1=O)C[C@@H]1[C@@H](CO)[C@H](C(=O)N3CCc4ccccc4C3)N(C(=O)CC)[C@H]21 (mixture of isomers) do in these assays?
Ecoli rRNA inh: -3; miR122 inh: -1[16.7 µM]; DENV2 CPE: inconclusive; E-selectin induc: 0; Cneo AK release: 2

What do the screens show for `CCCC(=O)Nc1ccc(Cl)c(NC(=O)c2ccco2)c1`?
miR122 inh: -3; Cneo AK release: 1

How did Cc1ccc(NC(=O)C2CCN(c3ncnc4c3nc3n4CCCCC3)CC2)cc1Cl do in these assays?
Ecoli rRNA inh: 0; miR122 inh: -2; DENV2 CPE: -4; Cneo AK release: 2

How did O=C(C[C@@H]1CC[C@H]2[C@@H](COC[C@@H](O)CN2Cc2ccc(Cl)cc2)O1)NCc1cccc(F)c1 do in these assays?
Ecoli rRNA inh: -15; miR122 inh: 6[16.7 µM]; DENV2 CPE: 1; E-selectin induc: 0; Cneo AK release: 104*

What do the screens show for `CC[C@H]1CC=CC[C@H](C)Oc2ccccc2C(=O)N(C)[C@H](C(C)C)C(=O)N1` (mixture of isomers)?
Ecoli rRNA inh: 0

Results for COc1ccccc1C(=O)Nc1ccc(S(=O)(=O)N2CCCCC2c2cccnc2)cc1 (stereo not drawn) ?
Ecoli rRNA inh: -22*; DENV2 CPE: 4

What do the screens show for `O=C1OC(=O)c2c(Br)c(Br)c(Br)c(Br)c21`?
Ecoli rRNA inh: 4; miR122 inh: -2; DENV2 CPE: 39*; Cneo AK release: 3

How did COc1ccc(S(=O)(=O)N(C)C[C@H]2Oc3c(NS(=O)(=O)c4cccs4)cccc3C(=O)N([C@@H](C)CO)C[C@@H]2C)cc1 do in these assays?
Ecoli rRNA inh: -5; DENV2 CPE: 36*; E-selectin induc: 0

How did COc1ccc(NC(=O)Nc2ccc3c(c2)C(=O)N([C@@H](C)CO)C[C@@H](C)[C@@H](CN(C)Cc2ccccc2)OCCCC[C@H](C)O3)cc1 do in these assays?
Ecoli rRNA inh: -1; miR122 inh: 3[16.7 µM]; DENV2 CPE: 42*; E-selectin induc: 0; Cneo AK release: -1

What do the screens show for `O=C(CSc1nc(=O)n2ccccc2n1)N1N=C(c2cccs2)CC1c1ccc(F)cc1` (stereo not drawn)?
Ecoli rRNA inh: -10; miR122 inh: 3; DENV2 CPE: 60*; E-selectin induc: 3; Cneo AK release: -3

What do the screens show for `O=C(/C=C/c1ccco1)Nc1scc(-c2ccccc2)c1C(=O)O`?
Ecoli rRNA inh: -34*; miR122 inh: 0; DENV2 CPE: -4; E-selectin induc: 0; Cneo AK release: -5

How did C[C@@H]1CCCCO[C@@H](CN(C)S(=O)(=O)c2ccccc2)[C@@H](C)CN([C@@H](C)CO)C(=O)c2cc(NC(=O)Nc3ccc(C(F)(F)F)cc3)ccc2O1 do in these assays?
Ecoli rRNA inh: 2; miR122 inh: -6[16.7 µM]; DENV2 CPE: inconclusive; E-selectin induc: 0; Cneo AK release: 5

How did C[C@H](CO)N1C[C@H](C)[C@@H](CN(C)C(=O)c2ccccn2)Oc2ncc(-c3ccccc3F)cc2C1=O do in these assays?
Ecoli rRNA inh: -1; miR122 inh: 2[16.7 µM]; DENV2 CPE: 21*; E-selectin induc: 0; Cneo AK release: -2
